Bioassay records from PubChem.
DDE Tn7 FP inh = inhibitors of Tn7 peptide binding to fibrin DD(E), primary screen, biochemical, fluorescence polarization, human fibrin, Tn7 probe. AID 720508, 2013. FP displacement of FITC-Tn7 peptide from fibrin DD(E); 0% = median of compound wells per plate. 0.13% of 370,000 active. Fibrinogen beta chain (Homo sapiens), P02675. inhibition, % at 8.3 µM;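 active = inhibition above the mean of compounds falling within the control limits plus 3 SD of them, cut at about 14% in these data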
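Assay system: human fibrin DD(E) protein / Input: 2 µM fibrin DD(E) / Benchmarks: high control of 10 µM Aha-Tn7 peptide / Measured by: fluorescence polarization of the labelled Tn7 tracer / Medium: Tris buffer with calcium and detergent, pH 7.8 / Timing: 10 min compound pre-incubation, 3 h probe incubation at room temperature / Repeats: one replicate per compound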
proKLK7 act = proKLK7 zymogen activators, primary screen, biochemical, fluorescence intensity; purified proKLK7, EDANS-DABCYL substrate fluorescence; 100% is mature enzyme control, 0% vehicle; activation, % at 7 µM; Kallikrein-7 (Homo sapiens), P49862; 0.9% of 370,000 active; AID 652039, 2013;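 active = activation above the mean of all tested compounds plus 3 SD, computed per campaign excluding outliers beyond control limits, cut at about 13% in these data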
Neddyl block = inhibitors of cullin neddylation, primary screen, biochemical, TR-FRET, uHTS, NAE and Ubc12. NEDD8-conjugating enzyme Ubc12 (Homo sapiens) + NEDD8-activating enzyme E1 regulatory …. calls only at 25 µM. 0.58% of 360,000 active. AID 651699, 2012; in the data active = inhibition above about 36%
Target sequence (P61081 whole entry, looked up): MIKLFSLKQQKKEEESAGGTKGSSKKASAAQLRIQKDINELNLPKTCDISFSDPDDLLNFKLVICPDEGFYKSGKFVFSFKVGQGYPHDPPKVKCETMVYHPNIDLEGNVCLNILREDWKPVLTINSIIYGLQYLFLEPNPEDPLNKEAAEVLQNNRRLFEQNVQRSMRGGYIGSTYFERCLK
Target sequence (Q13564 whole entry, looked up): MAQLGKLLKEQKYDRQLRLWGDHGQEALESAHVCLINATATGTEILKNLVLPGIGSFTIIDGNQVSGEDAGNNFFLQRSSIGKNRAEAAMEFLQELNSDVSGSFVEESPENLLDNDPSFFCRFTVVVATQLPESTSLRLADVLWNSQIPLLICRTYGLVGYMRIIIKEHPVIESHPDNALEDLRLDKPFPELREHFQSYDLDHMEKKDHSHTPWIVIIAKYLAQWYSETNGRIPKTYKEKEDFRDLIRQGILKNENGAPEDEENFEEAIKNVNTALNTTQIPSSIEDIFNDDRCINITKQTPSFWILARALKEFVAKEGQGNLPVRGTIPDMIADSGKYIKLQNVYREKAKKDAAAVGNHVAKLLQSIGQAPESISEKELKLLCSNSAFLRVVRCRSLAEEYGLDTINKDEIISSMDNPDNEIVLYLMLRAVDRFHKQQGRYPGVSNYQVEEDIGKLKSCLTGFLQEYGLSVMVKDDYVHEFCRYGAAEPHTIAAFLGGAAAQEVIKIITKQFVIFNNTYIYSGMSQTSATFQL
MT1-MMP act inh = blockers of MT1-MMP proenzyme processing, primary screen, HT1080 RFP-PRO-GFP cells, GFP/RFP fluorescence. AID 651647, 2012. GFP/RFP ratio change, % at 20 µM. 0.061% of 360,000 active. GFP/RFP ratio fluorescence, overnight; percent of plate control window, DMSO zero;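 active = GFP/RFP ratio change of at least 30% with cell ATP level not reduced by more than half and red fluorescence within 50% of control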
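Test system: HT1080 cells expressing an RFP-PRO-GFP fluorescent reporter construct / Compound dosing: single-point 20 µM compound, 1% DMSO / Schedule: cells overnight before dosing, compound overnight, 37 °C, 5% CO2 / Evaluation: GFP/RFP fluorescence ratio / Control set: DMSO and RFP-L50D-GFP cell wells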
DDE Tn6 FP inh = inhibitors of Tn6 peptide binding to fibrin DD(E), primary screen, biochemical, fluorescence polarization, human fibrin, Tn6 probe; Fibrinogen beta chain (Homo sapiens), P02675; inhibition, % at 8.3 µM; 0.21% of 370,000 active; Fibrin DD(E) TRITC-Tn6 fluorescence polarization displacement;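 active = inhibition above a per-campaign cutoff: mean of compounds within control limits plus 3 SD, cut at about 15% in these data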
SKN-1 block = suppressors of acrylamide-induced Pgst-4::GFP reporter in worms, primary screen, SKN-1 inhibitor project, whole organism, uHTS, GFP/RFP fluorescence ratio, strain VP596 | C. elegans VP596 Pgst-4::GFP/RFP ratio, 24 h | inhibition, % at 21.8 µM | 0.49% of 360,000 active | AID 624304, 2012;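 active = interference check ratio from 0.5 to 1.5 plus GFP to RFP signal ratio inhibition reaching or exceeding a fixed threshold, cut at about 30% in these data, passing the limit was not always enough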
DDE Tn7 confirm = inhibitors of Tn7 peptide binding to fibrin DD(E), confirmation, biochemical, fluorescence polarization, human fibrin, Tn7 probe; FP displacement of TRITC-Tn7 peptide from DD(E); 0% set at plate's compound-well median; inhibition, % at 8.3 µM; 5% of 460 active; shares compounds with DDE Tn7 FP inh;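 active = inhibition above the campaign cutoff, the mean of compounds within control limits plus 3 SD, cut at about 14% in these data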;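 also: displacers lower polarization since freed probe rises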
DDE Tn7 FP ctr = DD(E)-Tn7 binding inhibition, counter-screen; shares compounds with DDE Tn7 FP inh; fibrin DD(E), TRITC-Tn7 probe displacement, fluorescence polarization; inhibition, % at 8.3 µM; 3% of 460 active;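 active = inhibition above the cutoff, the mean of compounds lying between the control bounds plus 3 SD of those compounds, cut at about 17% in these data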
DDE Tn6 FP ctr = counter-screen for inhibitors of Tn6 peptide binding to fibrin DD(E); shares compounds with DDE Tn6 FP inh; inhibition, % at 8.3 µM; 2% of 680 active; TRITC-Tn6 fluorescence polarization displacement; 0% = median of compound wells, not DMSO;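 active = inhibition above the mean of test compounds lying between the control limits plus 3 SD of those, cut at about 14% in these data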
DDE Tn6 confirm = inhibitors of Tn6 peptide binding to fibrin DD(E), confirmation, biochemical, fluorescence polarization, human fibrin, Tn6 probe | shares compounds with DDE Tn6 FP inh | inhibition, % at 8.3 µM | AID 720631, 2013 | FP displacement of TRITC-Tn6 peptide from DD(E); 0% = per-plate median of test wells | 10% of 680 active;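 active = inhibition above the mean of compounds lying within the control limits plus 3 SD, cut at about 16% in these data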
Large screens that a line does not name were inactive (follow-up assays come after a bar, where shown). A selection: hits, their analogues and other compounds. The true share with any hit is near 2.2%.

CCNC(=O)C1OC(n2cnc3c(N)ncnc32)C(O)C1O (configuration not stated)	DDE Tn6 FP inh 16 | DDE Tn6 FP ctr inactive | DDE Tn6 confirm inactive
CN(C)C(=O)Oc1cccc(OCc2n(C)c3ccccc3[n+]2C)c1	none
O=c1cc(C(F)(F)F)c2cc3c4c(c2o1)CCCN4CCC3	DDE Tn7 FP inh 33 (not shown: Neddyl block) | DDE Tn7 confirm inactive | DDE Tn7 FP ctr inactive
c1ccc(CC(NCc2ccco2)c2ccccc2)cc1 (configuration not stated)	none
BrCC1C[n+]2c(SCc3ccccc3)nc3sc4c(c3c2O1)CCCC4 (configuration not stated)	none
O=[N+]([O-])c1ccc(NCc2ccccc2)c2nonc12	DDE Tn7 FP inh 61, DDE Tn6 FP inh 21 (no result: Neddyl block, MT1-MMP act inh, SKN-1 block) | DDE Tn7 confirm 46 | DDE Tn7 FP ctr 27 | DDE Tn6 FP ctr 46 | DDE Tn6 confirm 27
C[n+]1c(-c2ccccc2)c2cc(N)ccc2c2ccc(N)cc21	DDE Tn7 FP inh 22, DDE Tn6 FP inh 49 | DDE Tn7 confirm inactive | DDE Tn7 FP ctr 124 | DDE Tn6 FP ctr inactive | DDE Tn6 confirm 124
CN1C(=O)N(C)C(=O)C(CCc2ccncc2)(Cc2ccc3c(c2)OCO3)C1=O	none
O=[N+]([O-])c1ccc(N2CCCCCC2)c2nonc12	DDE Tn6 FP inh 85 | DDE Tn6 FP ctr inactive | DDE Tn6 confirm 66
CCCCn1c(=O)c(C(=O)NCCc2ccccc2)c(O)c2ccccc21	none
COc1ccc(OC)c(CN2CCN(C(=O)COc3cccc(C)c3)CC2)c1	none
COc1cccc2c1C(=O)c1c(O)c3c(c(O)c1C2=O)CC(O)(C(C)=NO)CC3OC1CC(N)C(O)C(C)O1 (configuration not stated)	DDE Tn7 FP inh 21, DDE Tn6 FP inh active | DDE Tn7 confirm inactive | DDE Tn7 FP ctr 93 | DDE Tn6 FP ctr inactive | DDE Tn6 confirm 93
